# Screening data: PubChem BioAssay, several laboratories
# In the library only some 3% were active in any assay of this set; here they are far more common.
# SR-BI DiI inh – mouse SR-BI HDL lipid transfer inhibition | actives 0.96% (n = 320,000) | Q61009 | AID 488896 | inhibition, % at 12.5 µM | ldlA[mSR-BI] CHO cells, DiI-HDL uptake fluorescence, 3 h;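 active means mean replicate inhibition of at least 70% and a set share of replicates each scoring 70 or more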
# Target sequence (Q61009 whole entry, looked up): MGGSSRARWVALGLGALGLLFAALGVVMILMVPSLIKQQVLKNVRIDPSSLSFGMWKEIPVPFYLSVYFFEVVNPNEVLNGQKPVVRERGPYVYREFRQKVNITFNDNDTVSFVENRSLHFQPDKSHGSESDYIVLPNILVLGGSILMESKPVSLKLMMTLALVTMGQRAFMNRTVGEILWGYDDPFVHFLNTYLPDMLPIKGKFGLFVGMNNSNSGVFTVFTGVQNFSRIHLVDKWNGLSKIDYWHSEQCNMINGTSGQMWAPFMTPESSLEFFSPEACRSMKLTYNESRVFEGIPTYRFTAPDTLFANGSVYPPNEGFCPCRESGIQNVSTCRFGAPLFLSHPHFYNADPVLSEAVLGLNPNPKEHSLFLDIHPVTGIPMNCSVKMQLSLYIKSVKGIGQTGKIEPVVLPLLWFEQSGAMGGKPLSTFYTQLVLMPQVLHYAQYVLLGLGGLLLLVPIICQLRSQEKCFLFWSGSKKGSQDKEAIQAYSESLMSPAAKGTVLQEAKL
# ANO1 activ – mouse TMEM16A channel activation, primary screen; HEK293 TMEM16A/YFP-H148Q/I152L, iodide quench fluorescence; hits give low values; Q8BHY3; B-score at 10 µM; actives 0.3% (n = 340,000); AID 623877;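 active means fluorescence-ratio B-score plate-corrected deviation score at least 3 library SD below zero, with starting fluorescence score within 5 deviations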;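 further: channel opened by trigger with iodide after compound preincubation; score built on the fluorescence ratio of max minus min over baseline; more negative score means more quench and so TMEM16A activation or potentiation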
# TMEM16A inh – inhibitors of mouse TMEM16A calcium-activated chloride channel | actives 1.2% (n = 310,000) | HEK293 TMEM16A/YFP iodide influx fluorescence, ionomycin | normalized B-score (activity score, 25-100; higher = stronger inhibition) at 10 µM | Q8BHY3 | AID 588511;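 active means ratio plate-corrected score three or more library SD toward inhibition, starting fluorescence score within five deviations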;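 further: score derived from kinetic fluorescence span divided by baseline fluorescence per well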
# SR-BI DiI-HDL act – enhances SR-BI lipid uptake from DiI-HDL | CHO ldlA[mSR-BI] cells, DiI-HDL uptake fluorescence, 3 h; 100 = double the neutral-control signal | activation, % at 12.5 µM | actives 0.096% (n = 320,000);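 active means mean replicate activation of at least 60% and every replicate at or above 60%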
#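 Material: SR-BI-overexpressing, LDLR-lacking CHO cells | Dosing: Single compound concentration, delivered by pin transfer | Probe or stimulus: Labelled HDL, 10 µg/mL | Signal: Bottom-read cell fluorescence after medium removal, ex 550/em 595 nm | Schedule: 3 h, 37 °C | Evaluation: HDL uptake via cellular fluorescence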
# Kir21 inh – inhibitors of mouse Kir2.1 inward-rectifier potassium channel; P35561; HEK293-Kir2.1, FluxOR thallium flux fluorescence; hits give low values; B-score at 10 µM; actives 0.85% (n = 310,000);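 active means fluorescence ratio B-score at or below minus 3 SD of library scores, with starting-brightness B-score within 2 SD, cut at about -4.2 in these data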;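 further: channel flux triggered by added potassium and thallium sulfate stimulus; B-score of peak minus minimum fluorescence over baseline after thallium stimulus; more negative B-score means stronger Kir2.1 block with less thallium influx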
# DNA FID counter – displaces DNA intercalator in HCV helicase counter-screen. actives 0.17% (n = 290,000). AID 1845. inhibition, % at 7.9 µM. DNA fluorescent intercalator displacement, fluorescence; in the data active means inhibition above about 37%;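 further: higher means more ethidium bromide displaced from hairpin DNA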
# Hits are given with their value; 0 = inactive; - = no result given.
SMILES,SR-BI DiI inh,ANO1 activ,TMEM16A inh,SR-BI DiI-HDL act,Kir21 inh,DNA FID counter
Cc1ccc(CN2CCC(c3cc(-c4ccc(Cl)cc4)n[nH]3)CC2)cc1,0,0,0,0,0,0
CC(=O)N(Cc1ccc(Br)cc1)c1cccc(C)c1C,0,0,0,0,-4.94,0
Oc1cccc(Nc2nc(NCC3CCCO3)c3ccccc3n2)c1 (configuration not stated),0,-,0,0,-8.1,0
CN1/C(=C\C(=O)COC(=O)CNC(=O)c2ccccc2F)C(C)(C)c2ccccc21,0,0,0,0,0,0
COc1ccccc1N1CCN(C(=O)c2ccc(-c3ccc(Cl)cc3)o2)CC1,0,0,-,0,-,-
O=C(CNC(=O)c1cc(S(=O)(=O)N2CCCCC2)ccc1N1CCOCC1)Nc1ccc(F)c(F)c1,0,0,0,0,0,-
CC(C(=O)Nc1ccc(S(=O)(=O)N2CCOCC2)cc1)N(c1ccccc1)S(C)(=O)=O (configuration not stated),0,-10,0,0,0,0
O=[N+]([O-])c1ccc(-c2nn(-c3ccccc3)cc2/C=N/n2c(-c3ccncc3)n[nH]c2=S)cc1,0,0,25,0,0,0
CN(C)CC1CCCCC1OC(=O)c1ccc(Cl)cc1 (configuration not stated),0,0,0,0,0,0
Cc1cc(NC(=O)COC(=O)c2cc([N+](=O)[O-])ccc2N2CCOCC2)ccc1Br,71.3,0,0,0,0,-
CN(Cc1cn(Cc2ccccc2)nc1-c1ccc2c(c1)OCO2)Cc1nccn1C,0,0,0,0,0,0
COc1ccccc1/C=C(\NC(=O)c1ccc(OC)c(OC)c1)C(=O)Nc1cccc([N+](=O)[O-])c1,74,0,0,0,0,0
COc1ccc(SCCCn2c(=O)c3c(ncn3C)n(C)c2=O)cc1,0,0,0,0,0,0
Cc1nn(-c2ccccc2)c(N2CCCC2)c1/C=N/NC(=O)c1ccccc1O,0,0,0,0,0,0
CCCCCn1c2c(c(=N)c3ccccc31)CCC2,0,0,0,0,0,0
COc1ccc(OC)c(S(=O)(=O)Nc2ccccc2SC)c1,0,0,0,0,-4.6,0
CN(C)CCCOC(=O)c1sc2ccccc2c1Cl,0,0,0,0,-7.3,0
O=C(CN1C(=O)NC2(CCCCC2)C1=O)Oc1ccc2c(C(F)(F)F)cc(=O)oc2c1,0,0,0,0,0,-
CC(=O)NS(=O)(=O)c1ccc(NC(=O)CC23CC4CC(CC(Br)(C4)C2)C3)cc1,-,0,0,-,0,0
O=C(C[n+]1cc(-c2ccccc2)n2c1CCC2)Nc1nc(-c2ccccc2)cs1,0,0,0,0,0,38.3
CCC1(C)Cc2c(C#N)c(N)n(-c3ccccc3)c(=S)c2CO1 (configuration not stated),0,0,0,0,0,0
Fc1cccc(CNc2ncnc3cc(Cl)ccc23)c1F,0,0,0,0,0,0
CCCCN(CCCC)S(=O)(=O)c1ccc2oc(C(=O)N3CCOCC3)c(C)c2c1,0,0,0,0,-4.8,0
CN1CCN(c2sc(S(C)(=O)=O)nc2S(=O)(=O)c2ccc(Cl)cc2)CC1,0,0,0,0,0,0
Cc1ccccc1NC(=O)c1ccc(Cn2cc([N+](=O)[O-])cn2)o1,0,0,0,0,0,0
SMILES,SR-BI DiI inh,ANO1 activ,TMEM16A inh,SR-BI DiI-HDL act,Kir21 inh,DNA FID counter
CCOc1cc(CNCCSc2nnnn2C)cc(Br)c1OCc1ccccc1,0,0,0,0,0,0
Cc1cccc(C(=O)c2c(N)sc3c2CCCC3)c1,0,0,0,0,0,0
Cc1ccc(NC(=O)c2cc(=O)c3ccccc3o2)cc1S(=O)(=O)N1CCCCC1,80,0,0,0,0,0
CCOc1ccc(OCCOCCN2CCc3ccccc3C2)cc1,0,0,0,0,-4.21,0
Cc1ccc2cc(C#N)c(N3CCCN(C(=O)C4CCCO4)CC3)nc2c1C (configuration not stated),0,0,0,0,-5.7,0
O=C(NCCN1CCN(C(=O)c2ccc([N+](=O)[O-])cc2)CC1)C(=O)NCc1ccccc1,0,0,0,0,0,0
CCSc1nnc(NC(=O)NC(C)(C(F)(F)F)C(F)(F)F)s1,0,0,0,0,0,0
O=C1c2ccccc2C(=O)N1CCc1nc(-c2ccccn2)no1,0,0,25,0,0,0
Cc1cc(C)c2nc(C)cc(N/N=C/c3ccc(O)cc3)c2c1,0,0,0,0,-10.1,48.2
COc1ccc(NC(=O)CSc2c3c(nc4ccccc24)CCC3)c(OC)c1,0,0,0,0,-10,0
COc1ccc(/C=N/Nc2cc(N3CCCC3)nc(N3CCCC3)n2)cc1,0,-18.5,0,0,0,0
